Here are results for 51 compounds from PubChem BioAssay AID623897 (Broad Institute, 2012).

For orientation: AC50 means the concentration at which the activity in the assay is half-maximal.

Where “and” joins values, the source holds several entries; their conditions need not be identical. Identical values can stand only once. Calls of active or inactive are those of the source.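 How the source made its calls: active means fitted AC50 at or below twice the top valid tested dose for that sample, with falling signal; inconclusive means flat curve with 30 to 70% inhibition, or poor fit; inactive means the rest.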

System in the first experiment: not listed separately
In words: growth inhibition of C. albicans CaCi-17, confirmation, retest at dose, dry powder, set 2 (AID 623897). The following applies: C. albicans CaCi-17 growth, Alamar Blue fluorescence, 48 h; at 26 µM (top of the series). The method, boiled down:
(§1)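 Medium: MOPS-buffered RPMI 1640 plus uridine, glucose; schedule: 48 h static growth at 37 °C, then 2 h Alamar Blue; signal: Alamar Blue fluorescence; controls: amphotericin B 10 µM as positive control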
As to `O=C1NC(=S)NC12CCCCC2`, the activity change, negative = inhibition was 2.58% (inactive). Same read-out and setting: the figure for `CCOC(=O)N1C(=O)C2(CCCC2)N(c2ccc(C)cc2)C1=S` is 1.68% (inactive); for `CCCCN1C(=O)C2(CCCCC2)N(c2ccc(C)cc2)C1=S` it is -7.78% (inactive); for `Cc1ccc(N2C(=S)N(C(=O)OCc3ccccc3)C(=O)C23CCCCC3)cc1` it is 5.07% (inactive). Same read-out and setting: the figure for `Cc1ccc(N2C(=S)NC(=O)C2(C)C)cc1` is 2.64% (inactive); for `Cc1ccc(N2CC(=O)NC2=O)cc1` it is -8.61% (inactive). Still for that read-out and setting: the figure for `Cc1ccc(N2C(=O)C(=O)NC2=S)cc1` is 5.65% (inactive); for `CC(C)N1C(=S)NC(=O)C12CCCCC2` it is -18.9% (inactive).

As for `Cc1ccc(N2C(=O)N(C)C(=O)C23CCCCC3)cc1`, the activity change, negative = inhibition was 0.531% (inactive).

For `CCOC(=O)N1C(=S)N(c2ccc(C)cc2)C(=O)C12CCCCC2`, the activity change, negative = inhibition was 3.4% (inactive). Same read-out and setting: for `CCCc1ccc(N2C(=S)N(C(=O)OCC)C(=O)C23CCCCC3)cc1` the value was -11.5% (inactive). The same measure, in the same setting: the figure for `Cc1ccc(N2C(=O)C3(CCCCC3)NC2=S)cc1` is 5.29% (inactive); for `CCOC(=O)N1C(=S)N(c2ccc(C)cc2)C2(CCCCC2)C1=NCc1ccccc1` it is 5.9% (inactive). The same measure, in the same setting: for `O=C1NC(=S)N(Cc2ccccc2)C12CCCCC2` the value was 0.955% (inactive). As to `Cc1ccc(N2C(=S)N(C(=O)OC(C)C)C(=O)C23CCCCC3)cc1`, the activity change, negative = inhibition was 7.31% (inactive). On the same count and under the same terms, for `CCOC(=O)N1C(=O)C2(CCCCC2)N(c2ccc(C(C)C)cc2)C1=S` the value was 8.52% (inactive). Still for that read-out and setting: the figure for `Cc1ccc(N2C(=S)N(C(=O)Oc3ccccc3)C(=O)C23CCCCC3)cc1` is 1.41% (inactive); for `CCOC(=O)N1C(=O)C2(CCCCC2)N(c2ccc(CC)cc2)C1=S` it is -31.8% (inactive). The same measure, in the same setting: for `CCOC(=O)N1C(=O)C2(CCOCC2)N(c2ccc(C)cc2)C1=S` the value was 0.474% (inactive); for `CCCCN1C(=O)N(c2ccc(C)cc2)C2(CCCCC2)C1=O`, 9.41% (inactive). For `Cc1ccc(N2C(=S)NC(=O)C23CCCCC3)cc1`, the activity change, negative = inhibition is -4.65% (inactive).

For the compound `CCOC(=O)N1C(=O)C2(CCCCC2)N(C(C)C)C1=S`, the activity change, negative = inhibition was -6.94% (inactive). Regarding `Cc1ccc(N2C(=O)NC(=O)C23CCCCC3)cc1`, the activity change, negative = inhibition was 5.65% (inactive). As to `O=C1NC(=S)N(c2ccc(F)cc2)C12CCCCC2`, the activity change, negative = inhibition is -18.2% (inactive).

For `Cc1ccc(N2C(=S)N(S(C)(=O)=O)C(=O)C23CCCCC3)cc1`, the activity change, negative = inhibition is 3.7% (inactive). On the same count and under the same terms, the figure for `CCOC(=O)N1C(=O)C2(CCC2)N(c2ccc(C)cc2)C1=S` is 13.1% (inactive); for `CCCC(=O)N1C(=O)C2(CCCCC2)N(c2ccc(C)cc2)C1=S` it is 8.69% (inactive). The same measure, in the same setting: the figure for `CCOC(=O)N1C(=O)C2(CCCCC2)NC1=S` is -0.208% (inactive). For `Cc1ccc(N2C(=S)NC(=O)C23CCCC3)cc1`, the activity change, negative = inhibition is 4.84% (inactive). On the same count and under the same terms, for `CCOC(=O)N1C(=O)C(C)(C)N(c2ccc(C)cc2)C1=S` the value was 11.1% (inactive); for `CCCOC(=O)N1C(=O)C2(CCCCC2)N(c2ccc(C)cc2)C1=S`, 17.3% (inactive). On the same count and under the same terms, for `Cc1ccc(N2C(=S)N(C)C(=O)C23CCCCC3)cc1` the value was -21% (inactive); for `CCOC(=O)N1C(=S)NC(=O)C12CCCCC2`, 8.62% (inactive).

Another experiment concerns C. albicans CaCi-17 growth, Alamar Blue fluorescence, 48 h. The experiment is described as above.
Settings: not given
The method, boiled down: as §1
Consider `Cc1ccc(N2C(=S)NC(=O)C23CCOCC3)cc1`, for which the AC50 was > 52 µM (inactive). Turning to `CCOC(=O)N1C(=O)C2(CCCCC2)N(c2ccc(C(F)(F)F)cc2)C1=S`, the AC50 is 16.2 µM. The same measure, in the same setting: the figure for `CCOC(=O)N1C(=O)C2(CCCCC2)N(Cc2ccccc2)C1=S` is 22.8 µM. As to `O=C1NC(=S)N(c2ccccc2)C12CCCCC2`, the AC50 was > 52 µM (inactive). For `Cc1ccc(N2C(=S)NC(=O)C23CCC3)cc1`, the AC50 was > 52 µM (inactive).

For `CCOC(=O)N1C(=O)C2(CCCCC2)N(c2ccc(C(C)(C)C)cc2)C1=S`, the AC50 was > 52 µM (inactive).

As for `CCOC(=O)N1C(=O)C2(CCCCC2)N(c2cccc(C)c2)C1=S`, the AC50 was 8.16 µM. Same read-out and setting: the figure for `Cc1ccc(N2CC(=O)NC2=S)cc1` is > 52 µM (inactive); for `CCOC(=O)N1C(=O)C2(CCCCC2)N(c2ccc(Cl)cc2)C1=S` it is 1.37 µM. Turning to `CCOC(=O)N1C(=O)C2(CCCCC2)N(c2ccc(C#N)cc2)C1=S`, the AC50 is 1.76 µM.

As for `CCOC(=O)N1C(=O)N(c2ccc(C)cc2)C2(CCCCC2)C1=O`, the AC50 is > 52 µM (inactive). Consider `COC(=O)N1C(=O)C2(CCCCC2)N(c2ccc(C)cc2)C1=S`, for which the AC50 was 17.1 µM. `CCOC(=O)N1C(=O)C2(CCCCC2)N(c2ccc(F)cc2)C1=S`: the half-maximal activity concentration (AC50) is 0.946 µM. Same read-out and setting: the figure for `CC1/C=C/C=C\C=C\C=C\C=C\C=C\C=C\C(O[C@H]2OC(C)C(O)C(N)C2O)CC2OC(O)(CC(O)CC(O)C(O)CCC(O)CC(O)CC(=O)OC(C)C(C)C1O)CC(O)C2C(=O)O` (some centres not stated) is 0.0301 µM. On the same count and under the same terms, the figure for `CCOC(=O)N1C(=O)C2(CCCCC2)N(c2ccc(-c3ccccc3)cc2)C1=S` is > 52 µM (inactive); for `CCOC(=O)N1C(=O)C2(CCCCC2)N(c2ccccc2C)C1=S` it is 23.9 µM; for `CCOC(=O)N1C(=O)C2(CCCCC2)N(c2ccccc2)C1=S` it is 4.15 µM. On to `CCOC(=O)N1C(=O)C2(CCCCC2)N(c2ccc(C)cc2)C1=S`, for which the concentration at half-maximal activity (AC50) is 8.5 µM and 9.7 µM. For `Cc1ccc(N2C(=S)N(C)C(=O)C23CCCCC3)cc1`, the AC50 was > 52 µM (inactive).
